Source: ChEMBL document CHEMBL3272095, “Synthesis and antiviral activity of 5- and 5'-substituted thymidine analogs” (J Med Chem, 1976)

Legend:
Vero = assay: Cytotoxicity against African green monkey Vero cells assessed as inhibition of replication; format: cell-based; conditions: chlorocebus sabaeus
[1] = Cytotoxicity against mouse Sarcoma 180 cells assessed as cell viability at 400 uM after 18 to 42 hrs relative to control
Human alphaherpesvirus 1 [2] = assay: Antiviral activity against Herpes simplex virus 1 infected in African green monkey Vero cells assessed as viral titer at 400 uM after 40 hrs by plaque formation assay relative to control; format: functional
Method in brief: (§1)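 After a 1 h adsorption at 37 °C, inoculum was removed, cells were PBS-washed, and medium with or without compound was added. Incubation was 40 h at 37 °C. Cultures were freeze-thawed three times, and lysate yield was titrated by plaque assay on Vero. Pfu given as % of drug-free culture.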

Human alphaherpesvirus 1 [3] = assay: Antiviral activity against Herpes simplex virus 1 infected in African green monkey Vero cells assessed as viral titer at 200 uM after 40 hrs by plaque formation assay relative to control; format: functional; method in brief: as §1
[4] = Cytotoxicity against mouse Sarcoma 180 cells assessed as cell viability at 100 uM after 18 to 24 hrs relative to control; format: cell-based; conditions: in the assay text read “18 to 42 hrs” for “18 to 24 hrs”, read-out: Activity
Method in brief: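 Sarcoma 180 cells were grown in medium with horse serum at 37 °C under humidified 5% CO2–95% air, with a generation time of about 18 h. Compound was added to exponentially growing cultures at about 2 × 10^4 cells/ml. The increase in cell number was measured after 18 and 42 h, and percent inhibition was calculated relative to a drug-free control.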

SMILES	Activity (Vero)	viability at 400 µM [1] [%]	Activity (Human alphaherpesvirus 1 [2]) [%]	Activity (Human alphaherpesvirus 1 [3]) [%]	viability at 100 µM [4] [%]
Cc1cn([C@H]2C[C@H](O)[C@@H](CN)O2)c(=O)[nH]c1=O	Non-toxic	100	3		
NC[C@H]1O[C@@H](n2cc(Cl)c(O)nc2=O)C[C@@H]1O	Non-toxic	100	29		
NC[C@H]1O[C@@H](n2cc(Br)c(O)nc2=O)C[C@@H]1O	Non-toxic			1	
Cc1ccc(S(=O)(=O)OC[C@H]2O[C@@H](n3cc(Cl)c(=O)[nH]c3=O)C[C@@H]2O)cc1					65
Cc1ccc(S(=O)(=O)OC[C@H]2O[C@@H](n3cc(Br)c(=O)[nH]c3=O)C[C@@H]2O)cc1					65
[N-]=[N+]=NC[C@H]1O[C@@H](n2cc(Cl)c(=O)[nH]c2=O)C[C@@H]1O		100	81		
[N-]=[N+]=NC[C@H]1O[C@@H](n2cc(Br)c(=O)[nH]c2=O)C[C@@H]1O		100	54		
[N-]=[N+]=NC[C@H]1O[C@@H](n2cc(I)c(=O)[nH]c2=O)C[C@@H]1O		100	60		
NC[C@H]1O[C@@H](n2ccc(=O)[nH]c2=O)C[C@@H]1O		100	101		
